In brackets after ≈: the same amount, converted by molar mass.

The term MIC denotes the least concentration at which growth counts as inhibited.

The test system of data set [1] is Mycobacterium tuberculosis. Nature of the data set: Antimycobacterial activity against Mycobacterium tuberculosis H37Rv ATCC 27294 assessed as parasite growth inhibition after 28 days by agar dilution method. As to conditions: H37Rv ATCC 27294, 672 h. It counts as functional. A digest of the protocol: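 Agar dilution in Middlebrook 7H11 with OADC; two-fold dilutions 50.0 to 0.4 µg/mL. Inoculum from fresh 7H11 slants, adjusted to 1 mg/mL wet weight in 0.05% Tween 80 saline, diluted 10-2 to 107 cfu/mL; 5 µL spotted per tube. Incubated 37 °C, read at 28 days. MIC = lowest concentration giving complete growth inhibition; triplicates.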
(In general: In agar dilution, organisms are placed on agar that contains the substance at set levels.)

The nature of data set [2]: Selectivity index, ratio of cytotoxicity for HEK293T cells to MIC for Mycobacterium tuberculosis H37Rv. As to conditions: human, read-out: Selectivity Index. It counts as toxicity, cell-based, HEK-293T.
Data set [3] can be described thus: Cytotoxicity against HEK293T cells at 50 ug/ml after 72 hrs by MTT assay. In kind it is cell-based, HEK-293T. Particulars: human, read-out: INH. A digest of the protocol: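 HEK-293T human embryonic kidney cells exposed to compound at 50 µg/mL for 72 h; viability by cellular MTT conversion to formazan (non-radioactive cell proliferation kit); reported as percentage inhibition of cells.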

`O=C(Cn1cc(-c2ccsc2)nn1)N1c2ccccc2Sc2ccc(C(F)(F)F)cc21`: the MIC in data set [1] was found to be 25 µg/mL (≈ 54.5 µM).

Regarding `CCCCCCc1cn(CC(=O)N2c3ccccc3Sc3ccc(C(F)(F)F)cc32)nn1`, the selectivity ratio in data set [2] was more than 10. For the same compound, the cytotoxicity at 72 h, 50 ug/ml in data set [3] worked out at 25.6%. Further, the MIC in data set [1] worked out at 6.25 µg/mL (≈ 13.6 µM).

In the case of `O=C(Cn1cc(CCCO)nn1)N1c2ccccc2Sc2ccc(C(F)(F)F)cc21`, in data set [1], the MIC was 12.5 µg/mL (≈ 28.8 µM).

As for `O=C(Cn1cc(CCc2ccccc2)nn1)N1c2ccccc2Sc2ccc(C(F)(F)F)cc21`, the MIC in data set [1] came out at 25 µg/mL (≈ 52 µM).

As for `O=C(Cn1cc(C2(O)CCCC2)nn1)N1c2ccccc2Sc2ccc(C(F)(F)F)cc21`, the MIC in data set [1] worked out at 12.5 µg/mL (≈ 27.1 µM).

With `O=C(Cn1cc(C2(O)CCCCC2)nn1)N1c2ccccc2Sc2ccc(C(F)(F)F)cc21`, the MIC in data set [1] stood at 25 µg/mL (≈ 52.7 µM).

On to `O=C(Cn1cc(-c2ccccc2)nn1)N1c2ccccc2Sc2ccc(C(F)(F)F)cc21`, for which, in data set [1], the MIC is 12.5 µg/mL (≈ 27.6 µM).

`Cc1cccc(-c2cn(CC(=O)N3c4ccccc4Sc4ccc(C(F)(F)F)cc43)nn2)c1`: in data set [1], the minimal inhibitory concentration (MIC) was 25 µg/mL (≈ 53.6 µM).

Take `Cc1ccc(-c2cn(CC(=O)N3c4ccccc4Sc4ccc(C(F)(F)F)cc43)nn2)cc1`: the MIC in data set [1] worked out at 25 µg/mL (≈ 53.6 µM).

In the case of `CC(C)(C)c1ccc(-c2cn(CC(=O)N3c4ccccc4Sc4ccc(C(F)(F)F)cc43)nn2)cc1`, the minimal inhibitory concentration (MIC) in data set [1] worked out at 25 µg/mL (≈ 49.2 µM).

Regarding `COc1cccc(-c2cn(CC(=O)N3c4ccccc4Sc4ccc(C(F)(F)F)cc43)nn2)c1`, the selectivity ratio in data set [2] is more than 10. In data set [3], the cytotoxicity at 72 h, 50 ug/ml turned out to be 34.6%. Besides, the MIC in data set [1] was found to be 6.25 µg/mL (≈ 13 µM).

In the case of `COc1ccc(-c2cn(CC(=O)N3c4ccccc4Sc4ccc(C(F)(F)F)cc43)nn2)c(C)c1`, in data set [1], the MIC came out at 12.5 µg/mL (≈ 25.2 µM).

In the case of `O=C(Cn1cc(-c2ccc([N+](=O)[O-])cc2)nn1)N1c2ccccc2Sc2ccc(C(F)(F)F)cc21`, the MIC in data set [1] turned out to be 25 µg/mL (≈ 50.3 µM).

Take `O=C(Cn1cc(-c2ccc(F)cc2F)nn1)N1c2ccccc2Sc2ccc(C(F)(F)F)cc21`: the selectivity ratio in data set [2] was more than 10. In data set [3], the cytotoxicity at 72 h, 50 ug/ml was 30.6%. Moreover, in data set [1], the MIC worked out at 6.25 µg/mL (≈ 12.8 µM).

Consider `O=C(Cn1cc(-c2ccc(Cl)c(Cl)c2)nn1)N1c2ccccc2Sc2ccc(C(F)(F)F)cc21`, for which, in data set [1], the MIC is not above 25 µg/mL.

As for `CCCCCc1ccc(-c2cn(CC(=O)N3c4ccccc4Sc4ccc(C(F)(F)F)cc43)nn2)cc1`, in data set [1], the MIC was not above 25 µg/mL.

`O=C(Cn1cc(-c2ccc(-c3ccccc3)cc2)nn1)N1c2ccccc2Sc2ccc(C(F)(F)F)cc21`: the MIC in data set [1] came to 25 µg/mL (≈ 47.3 µM).

Turning to `CC(=O)c1ccc(C)cc1OCc1cn(CC(=O)N2c3ccccc3Sc3ccc(C(F)(F)F)cc32)nn1`, the MIC in data set [1] was 25 µg/mL (≈ 46.4 µM).

Regarding `COc1ccc2cc(-c3cn(CC(=O)N4c5ccccc5Sc5ccc(C(F)(F)F)cc54)nn3)ccc2c1`, the MIC in data set [1] is 25 µg/mL (≈ 46.9 µM).

Take `O=C(Cn1cc(-c2cc3ccccc3c3ccccc23)nn1)N1c2ccccc2Sc2ccc(C(F)(F)F)cc21`: the MIC in data set [1] was 12.5 µg/mL (≈ 22.6 µM).

On to `CCCCc1cn(CC(=O)N2c3ccccc3Sc3ccc(C(F)(F)F)cc32)nn1`, for which the minimum inhibitory concentration (MIC) in data set [1] stood at 25 µg/mL (≈ 57.8 µM).

`CCCCCc1cn(CC(=O)N2c3ccccc3Sc3ccc(C(F)(F)F)cc32)nn1`: the MIC in data set [1] is 12.5 µg/mL (≈ 28 µM).

Turning to `CC[C@@H](CO)NCCN[C@@H](CC)CO` [ETHAMBUTOL], in data set [1], the minimum inhibitory concentration (MIC) came out at 3.13 µg/mL (≈ 15.3 µM).

Regarding `NNC(=O)c1ccncc1` [ISONIAZID], the MIC in data set [1] worked out at 0.1 µg/mL (≈ 0.729 µM).

Regarding `NC(=O)c1cnccn1` [PYRAZINAMIDE], in data set [1], the MIC was 50 µg/mL (≈ 406 µM).
